Calls of active or inactive are those of the source. No cut-off for these calls is given here.
Experiments:
Mushroom tyrosinase = Mushroom tyrosinase (Agaricus bisporus, UniProt O42713+Q00024+C7FF04+C7FF05); test: Inhibition of diphenolase activity of mushroom tyrosinase using L-Dopa as substrate preincubated with substrate for 10 mins followed by enzyme addition and measured after 5 mins
Method in brief: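 Diphenolase assay: sample (5–300 µM) with 1.25 mM L-DOPA in 0.05 M sodium acetate pH 6.8, preincubated 10 min at 25 °C; mushroom tyrosinase (333 U/mL stock) added last. Linear A475 rise followed up to 5 min; % inhibition, IC50 interpolated from dose-response curves; three replicates. Kojic acid standard at 8–35 µM.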

[1] = Antioxidant activity assessed as ABTS radical scavenging activity incubated in dark for 1 min; assay type: functional
Method in brief: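 ABTS radical cation generated from 7 mM ABTS plus 2.45 mM potassium persulfate (final), held dark at room temperature 24 h, then diluted to A734 0.700 ± 0.02. Sample added, kept dark at room temperature 1 min; drop in A734 read against a Trolox standard curve.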

[2] = biological target: T1, Mushroom tyrosinase (Agaricus bisporus) (UniProt O42713+Q00024+C7FF04+C7FF05); test: Noncompetitive inhibition of diphenolase activity of mushroom tyrosinase assessed as decrease in Vmax with constant Km at 2 to 8 uM using 0.6 to 5 mM L-dopa as substrate by Lineweaver-Burk double reciprocal plot analysis; conditions: dose microM 2-8
HeLa = test: Cytotoxicity against human HeLa cells assessed as cell viability at 4 to 10 uM measured after 48 hrs by MTT assay; assay type: cell-based; conditions: dose 4-10 µM
Method in brief: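 HeLa grown in DMEM with 10% FBS, 2 mM L-glutamine, penicillin/streptomycin, 37 °C, 5% CO2; seeded at 3 × 10^4/mL. Exposed 48 h to compound (4–100 µM in DMSO, DMSO-only control), then MTT (0.5 mg/mL final) 3 h at 37 °C, lysed in DMSO, OD 560 nm; mean ± SD of triplicates.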

[3] = biological target: T1, Mushroom tyrosinase (Agaricus bisporus); test: Potency index, ratio of kojic acid IC50 to test compound IC50 for diphenolase activity of mushroom tyrosinase using L-Dopa as substrate preincubated with substrate for 10 mins followed by enzyme addition and measured after 5 mins

Structure (SMILES)	IC50 (Mushroom tyrosinase) [µM]	other results
O=C(CCN1CCC(Cc2ccccc2)CC1)N1CCN(c2ccccc2)CC1	57.5	
Cc1c(C)c2c(c(C)c1O)CCC(C)(C(=O)O)O2 (stereo not drawn) [TROLOX]		EC50 [1]: 13 µM
O=C(CCN1CCC(Cc2ccc(F)cc2)CC1)N1CCN(c2ccccc2)CC1	23.36	
O=C(CN1CCC(Cc2ccccc2)CC1)N1CCN(c2ccc(O)cc2)CC1	3.8	inhibition [2]: Active; EC50 [1]: 18.1 µM; Activity (HeLa): Non-Toxic; Ratio IC50 [3]: 5
O=C(CN1CCC(Cc2ccccc2)CC1)N1CCN(c2ccccc2)CC1	80.86	
O=C(CN1CCC(Cc2ccc(F)cc2)CC1)N1CCN(c2ccccc2)CC1	9.6	

Continued, in another order:

IC50 (Mushroom tyrosinase) [µM]	Structure (SMILES)	other results
6.06	O=C(CCN1CCC(Cc2ccc(F)cc2)CC1)N1CCN(c2ccc(O)cc2)CC1	
4.03	O=C(CCN1CCC(Cc2ccccc2)CC1)N1CCN(c2ccc(O)cc2)CC1	
4.49	O=C(CN1CCC(Cc2ccc(F)cc2)CC1)N1CCN(c2ccc(O)cc2)CC1	

Reference: ChEMBL document CHEMBL4725226, “Discovery of a new potent inhibitor of mushroom tyrosinase (Agaricus bisporus) containing 4-(4-hydroxyphenyl)piperazin-1-yl moiety” (Bioorg Med Chem, 2020)
